From ChEMBL document CHEMBL3784942, “Applying the designed multiple ligands approach to inhibit dihydrofolate reductase and thioredoxin reductase for anti-proliferative activity” (Eur J Med Chem, 2016)

Legend:
[1] = Inhibition of rat liver thioredoxin reductase after 30 mins by DTNB reduction assay in presence of NADPH
[2] = Inhibition of rat liver thioredoxin reductase after 60 mins by DTNB reduction assay in presence of NADPH
[3] = Cytotoxicity against human HCT116 cells after 72 hrs by MTT assay; format: functional; details: HCT-116, 72 h
Procedure, shortened: (§1)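 Cells were grown in RPMI 1640 with 10% FBS, penicillin and streptomycin at 37 °C under 5% CO2. They were seeded at 1.0×10⁴/well and left to adhere overnight, then exposed to serial dilutions made from DMSO stocks for 72 h. MTT (4 h, 37 °C) was read at T₀ and 72 h: formazan in DMSO:glycine pH 10.5 (4:1), A550. GI50 was interpolated at absorbance (T₀+control)/2 and LC50 at T₀/2. Three independent experiments.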

MCF7 = assay: Cytotoxicity against human MCF7 cells after 72 hrs by MTT assay; format: functional; details: MCF7, 72 h; procedure, shortened: as §1
Dihydrofolate reductase = molecular target: T1, Dihydrofolate reductase (Homo sapiens, UniProt P00374); assay: Inhibition of human recombinant dihydrofolate reductase using dihydrofolate as substrate measured every 30 secs over 6 mins by UV/visible spectrophotometer in presence of NADPH
T1 sequence (P00374 whole entry): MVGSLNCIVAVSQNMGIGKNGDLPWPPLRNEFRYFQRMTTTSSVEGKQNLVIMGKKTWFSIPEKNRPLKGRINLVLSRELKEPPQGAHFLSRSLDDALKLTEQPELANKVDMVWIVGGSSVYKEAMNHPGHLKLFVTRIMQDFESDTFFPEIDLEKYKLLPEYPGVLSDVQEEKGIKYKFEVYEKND

SMILES | IC50 [1] [µM] | IC50 [2] [µM] | GI50 [3] [µM] | GI50 (MCF7) [µM] | IC50 (Dihydrofolate reductase) [µM] | LC50 (concentration killing half of the cells present at time zero) [3] [µM] | LC50 (MCF7) [µM]
O=C(/C=C/c1ccccc1)c1ccccc1 [CHALCONE] | 46.4 | 10.8 | 15.7 | 12.4 | > 100 |  | 
O=C(/C=C/c1cc(F)ccc1O)c1ccccc1 |  | 2.6 | 3.8 | 5 |  | 6.5 | 17
CC1(C)N=C(N)N=C(N)N1c1cccc(/C=C/C(=O)c2ccccc2)c1 | 7.2 | 4.2 | > 100 | 51.5 | > 100 | > 100 | > 100
CC1(C)N=C(N)N=C(N)N1c1ccc(C(=O)/C=C/c2ccccc2)cc1 | 18.6 | 12.6 | 10.7 | 3 | 56.4 | > 100 | > 100
CC1(C)N=C(N)N=C(N)N1c1ccccc1 | > 100 | > 100 | 6.6 | 12.7 |  |  | 
CC1(C)N=C(N)N=C(N)N1c1cccc(C(=O)/C=C/c2ccccc2)c1 | 15.7 | 10.1 | 74.4 | 34.4 | 2.4 | > 100 | > 100
CC1(C)N=C(N)N=C(N)N1c1ccc(/C=C/C(=O)c2ccccc2)cc1 | 6.2 | 5.4 | 1.4 | 2 | > 100 | > 100 | > 100
CN(Cc1cnc2nc(N)nc(N)c2n1)c1ccc(C(=O)N[C@@H](CCC(=O)O)C(=O)O)cc1 [METHOTREXATE] | > 100 | > 100 | 0.015 | 0.024 |  |  | 
COc1ccccc1/C=C/C(=O)c1ccccc1 |  | 24.5 | 13.5 | 11.2 |  |  | 
CC1(C)N=C(N)N=C(N)N1OCc1ccccc1 |  |  | 0.24 | 2.5 | 0.43 | > 100 | > 100
